# Cneo AK release: Cryptococcus neoformans lysis via adenylate kinase release | C. neoformans lysis, adenylate kinase release luminescence, 4 h; normalised: neutral wells 0, clomiphene wells 100 | lysis activity, % at 15 µM | hit rate 0.2% among 360,000;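 active means mean lysis activity across replicates of at least 80%, whatever share of replicates individually reach that level; inactive means mean lysis activity below 80%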
#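 Assay system: C. neoformans cells. Amount: yeast cell density of 5 × 10^6 cells/mL. Technique: AK luminescence. Buffer or medium: YPD. Times: static 4 h at 37 °C with compound, 1 h detection. Dosing: single-point compound dose. Read-out: lysis from increased AK signal.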
# C2C12 statin: protects C2C12 myotubes from simvastatin toxicity; hit rate 0.78% among 330,000; ATP luminescence, 48 h; scaled: DMSO 0, geranylgeraniol control 100; rescue of ATP level, % at 7.49 µM;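 active means mean ATP rescue above about 67%, or every replicate alone reaching that limit, limit read from the data, passing the limit was not always enough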;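 further: myotubes were challenged with 10 µM simvastatin during compound exposure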
# SUMO Mot1 rescue: blocks SUMOylation pathway, rescuing yeast Mot1-301 growth | S. cerevisiae Mot1-301 growth rescue, ATP luminescence, 38.5C; percent above DMSO median, 100 means doubled | growth rescue, % at 18.8 µM | hit rate 1% among 320,000;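 active means every valid replicate shows activation above 250% relative to neutral control wells; inactive means the rest, any valid replicate at or below 250%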;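 further: OY570 slx delta 5 strain wells were the positive control but not used for scaling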
# * = called active by the depositor; / = not tested or not shown. The list is not random: actives were taken first. Their share in the collection is about 1.5%.
SMILES,Cneo AK release,C2C12 statin,SUMO Mot1 rescue
CCNC(=O)C[C@@H]1CC[C@H](NS(=O)(=O)c2ccc(C)cc2)[C@@H](CO)O1,0.8,11.2,/
C(=N\c1nccs1)/Nc1nccs1,/,98.1*,10.0
C[C@@H]1CCCCO[C@H](CN(C)C)[C@H](C)CN([C@@H](C)CO)C(=O)c2cc(NC(=O)Nc3ccccc3)ccc2O1,-4.8,-16.4,/
CO[C@@H]1CC[C@H]2CCOc3c(C#N)cccc3C(=O)N(C)C[C@@H](OC)[C@@H](C)C(=O)N(C)C[C@H]1O2,1.5,-2.4,/
C[C@@H]1CN([C@H](C)CO)C(=O)Cc2cc(NC(=O)CCCCCC(=O)Nc3ccccc3N)ccc2O[C@H]1CN(C)Cc1ccccc1,-0.4,38.7,/
O=C(c1ccccc1)c1ccc(Cn2cc(CCCO)nn2)cc1,1.5,149.9*,4.4
C[C@@H]1CCCCO[C@@H](CN(C)C(=O)CCCN(C)C)[C@@H](C)CN([C@H](C)CO)C(=O)c2cc(NC(=O)Cc3ccccc3)ccc2O1,103.8*,/,/
C[C@H](CO)N1C[C@H](C)[C@H](CN(C)S(=O)(=O)c2cn(C)cn2)OCCCC[C@H](C)Oc2ccc(NC(=O)Nc3ccc(F)cc3)cc2C1=O,14.5,/,/
Nc1ccn(CC(=O)N[C@H](CO)Cc2c[nH]c3ccccc23)c(=O)n1,-0.9,124.4*,-2.0
CN1C(=O)c2cc(NC(=O)C3CCCC3)ccc2OC[C@@H]2O[C@@H](CC(=O)O)CC[C@H]21,-3.8,23.2,/
Cc1cc(S(=O)(=O)Nc2ccccc2C(=O)O)ccc1Cl,0.7,73.4*,12.9
CN1CCN(C(=O)C[C@@H]2CC[C@H]3[C@@H](COc4ccc(NC(=O)C5CCCCC5)cc4C(=O)N3C)O2)CC1,-6.4,-12.4,/
Cc1noc(C)c1NC(=O)Nc1ccc2c(c1)CC(=O)N([C@H](C)CO)C[C@@H](C)[C@@H](CN(C)Cc1ccccc1)O2,-3.2,1.0,/
CCC(=O)N(C)C[C@H]1Oc2cc(-c3cccc(F)c3)ccc2S(=O)(=O)N([C@@H](C)CO)C[C@@H]1C,4.5,-4.0,/
Cc1ccc(S(=O)(=O)N(C)C[C@@H]2Oc3ncc(C#Cc4cccc(F)c4)cc3C(=O)N([C@H](C)CO)C[C@@H]2C)cc1,3.8,99.9*,/
C=CCn1c(=O)c(C(=O)Nc2cccnc2)c(O)c2ccccc21,0.5,96.2*,-7.2
COc1ccc(S(=O)(=O)N2CCN(C(=O)CN3C(=O)NC4(CCCC4)C3=O)CC2)cc1,-0.2,1.6,-6.2
CCOC(=O)C(CC)n1cnc2c(nnn2-c2ccc(OC)cc2)c1=O (configuration not stated),-0.2,97.8*,-1.0
C[C@@H]1CN([C@@H](C)CO)C(=O)c2cc(NS(=O)(=O)c3cn(C)cn3)ccc2O[C@@H]1CN(C)C(=O)Nc1ccc(F)cc1,/,10.1,/
COc1ccc(CN(C)C[C@@H]2Oc3c(NC(=O)C4CCOCC4)cccc3C(=O)N([C@@H](C)CO)C[C@H]2C)cc1,-0.9,16.7,/
CC(=O)N1CCc2cc(S(=O)(=O)CCC(=O)N3CCN(c4ccccc4)CC3)ccc21,-0.7,32.4,149.0
COc1cccc(NC(=O)N2C[C@@H](O)COC[C@@H]3O[C@H](CC(=O)NC4Cc5ccccc5C4)CC[C@H]32)c1,-0.1,-1.0,/
O=C(CCN1CCCCC1)N[C@@H]1CC[C@@H](CCNC(=O)c2cc(Cl)cc(Cl)c2)O[C@H]1CO,-1.4,-9.6,/
COc1ccc(NC(=O)N(C)C[C@H]2Oc3c(cccc3N(C)C)C(=O)N([C@H](C)CO)C[C@H]2C)cc1,5.3,-6.0,/
CCCNC(=O)C[C@H]1C[C@H]2c3cc(NC(=O)Nc4ccccc4)ccc3O[C@H]2[C@@H](CO)O1,1.3,1.2,/
SMILES,Cneo AK release,C2C12 statin,SUMO Mot1 rescue
COc1ccccc1C#Cc1ccc2c(c1)O[C@H](CN(C)C(C)=O)[C@@H](C)CN([C@H](C)CO)S2(=O)=O,-11.7,-7.8,/
Cc1nnc(-c2ccccc2)c(=O)n1/N=C/c1c(O)ccc2ccccc12,/,84.1*,-15.3
Cc1ccc(Sc2nc3c(c(=O)[nH]c(=O)n3C)n2CCc2ccccc2)cc1,1.3,-75.2,-6.1
Cc1cccc(-n2c(Cc3cc(=O)[nH]c(=O)[nH]3)nnc2SCC(=O)N2CCCCC2)c1,-6.5,2.3,-10.8
Cc1ccc(SCCNC(=S)Nc2cc(C)cc(C)c2)cc1,38.8,117.2*,24.8
CO[C@@H](CN(C)C(=O)c1ccccc1F)[C@@H](C)CN([C@@H](C)CO)S(=O)(=O)c1ccc(C)cc1,-13.5,2.4,/
Cc1ccc(Sc2c(O)c3ccccc3n(C)c2=O)cc1,/,-1.5,/
c1ccc(Cn2nnnc2CN2CCN(c3ncccn3)CC2)cc1,-0.9,140.2*,-15.9
CC(=O)CSc1nc(C(F)(F)F)cc(=O)n1-c1ccccc1,-1.3,150.8*,-13.6
CC1CCCN(C(=O)c2sc3cc([N+](=O)[O-])ccc3c2Cl)C1 (configuration not stated),-5.1,65.8*,-12.9
Cc1ccc(N2C(=O)c3ccc(C(=O)O)cc3C2=O)c(C)c1,/,/,313.2*
CCS(=O)(=O)c1ccc(-c2csc(-c3ccc(Cl)cc3)n2)c(Cl)c1Cl,-1.4,102.7*,10.3
COc1ccc(CN2C[C@@H](O)COC[C@H]3O[C@@H](CC(=O)NCCN4CCCC4)CC[C@@H]32)cc1,1.2,3.5,/
C[C@H](CO)N1C[C@H](C)[C@@H](CN(C)C(=O)C2CCC2)Oc2cc(C#Cc3ccncc3)ccc2S1(=O)=O,0.1,-10.9,/
COc1ccc(CC(=O)N2CCCC(C)C2)cc1 (configuration not stated),-0.5,/,-10.1
O=C(CN1CCCC1)NCC12CC3CC(CC(C3)C1)C2,/,-9.5,331.2
O=C(Nc1ccc(F)cc1)N[C@@H]1CC[C@H](CCNS(=O)(=O)c2ccccc2F)O[C@H]1CO,-0.9,-1.3,/
CCC(=O)N1CC[C@@H]2[C@H]1c1cc(C#Cc3cccc(OC)c3)ccc1N[C@@H]2CO,1.4,-11.5,/
O=C(C[C@H]1CC[C@H]2[C@@H](COC[C@H](O)CN2Cc2cccc(F)c2)O1)NCc1cccc(F)c1,-3.0,6.7,/
CC(=O)N1CCc2cc(S(=O)(=O)Nc3ccc(C)cc3C)ccc21,0.1,-5.2,-13.5
O=C(C[C@@H]1C=C[C@@H](NC(=O)Nc2cc(F)ccc2F)[C@H](CO)O1)NCCCN1CCOCC1,102.7*,-12.2,/
O=C(Nc1ccc(C(=O)N2CCCCC2)cc1)c1ccc(Br)cc1,12.4,/,/
COc1cccc(C(=O)Nc2ccc3c(c2)C(=O)N(C)C[C@H](OC)[C@@H](C)CN[C@H](C)CO3)c1,-0.2,-3.4,/
Cc1ccc([C@@H]2CC=C(C(=O)O)[C@H](c3ccc(Cl)cc3)N2S(=O)(=O)c2ccccc2C)cc1,-0.6,-1.3,255.0*
CCCCOc1nc2ccccc2nc1C(C#N)C(=O)NC1CCCCC1 (configuration not stated),7.4,107.9*,-1.0
O=C1CSC(c2ccccc2)N1c1ccc(-c2ccccc2)cc1 (configuration not stated),-4.0,/,/
CCN(CC)c1ccc(C(=S)N2CCN(c3ccccc3)CC2)cc1,3.3,79.8*,-0.8
O=C1OCCC1Sc1nnc(-c2ccc3c(c2)OCO3)n1-c1ccccc1 (configuration not stated),0.6,5.3,339.6*
COC(=O)C[C@@H]1CC[C@@H](NC(=O)c2ccccc2)[C@@H](CO)O1,5.4,1.5,/
C[C@H]1CN([C@@H](C)CO)C(=O)c2cc(NS(=O)(=O)c3cccs3)ccc2O[C@H]1CN(C)CC1CCCCC1,15.7,11.2,/
